Results collected from several papers.
Target: LIM domain kinase 1 (LIMK1, Homo sapiens, UniProt P53667)

Compound | read-out | mode | technique | tested at | measurement | value
COc1ncccc1-c1cnn2ccc(N3CCN(C(=O)OC(C)C)CC3)nc12 | binding |  | competition with immobilised ligand | 1 µM | remaining binding | 100%
COc1cc(Nc2ncc(F)c(Nc3ccc4c(n3)NC(=O)C(C)(C)O4)n2)cc(OC)c1OC | binding |  | competition with immobilised ligand | 10 µM | inhibition | 85%
N#CC1(c2ccccn2)CCN(Cc2cc(C(=O)O)c(=O)n3ccccc23)CC1 | cell-free assay |  | competition with immobilised ligand | 1 µM | remaining binding | 100%
CC(C)(C)c1cc(C=C(C#N)C#N)cc(Br)c1O | enzyme activity | inhibitor |  | 0.5 µM | remaining activity | 98.5%
Cn1cc(-c2cc(F)cc(N3CCn4c(cc5c4CCCC5)C3=O)c2CO)cc(Nc2ccc(N3CCN(C4COC4)CC3)cn2)c1=O | enzyme activity | inhibitor |  | 0.1 µM | inhibition | 2%
O=c1[nH]c2ccccc2n1C1CCN(Cc2ccc(-c3[nH]c4cc5ncnc5cc4nc3-c3ccccc3)cc2)CC1 | cell-free assay |  |  | 0.5 µM | remaining signal | 110%
Cn1cc(-c2cccc(N3CCc4c(sc5c4CC(C)(C)C5)C3=O)c2CO)cc(Nc2ccncn2)c1=O | enzyme activity | inhibitor |  | 1 µM | inhibition | 9%
Cn1cncc1[C@](O)(COc1ccc(C#N)cc1-c1ccc(OC(F)(F)F)cc1)c1ccc(C#N)cc1 | cell-free assay |  | competition with immobilised ligand | 1 µM | remaining binding | 89%
Nc1ncc(-c2nc(N3CCOCC3)nc(N3CCOCC3)n2)c(C(F)F)n1 | binding |  | competition with immobilised ligand | 10 µM | remaining binding | 86%
Cc1nn(C)cc1-c1nc2c(N3CCN(Cc4ccc(Cl)cc4)CC3)c(Cl)cnc2[nH]1 | binding |  | competition with immobilised ligand | 1 µM | remaining binding | 58%
